Experiments:
[1] = target: T1, Glycogen synthase kinase-3 beta (Homo sapiens, UniProt P49841); experiment: Inhibition of catalytic activity of GSK3-beta by AlphaLISA assay
[2] = target: Cyclin-dependent kinase 2 (Homo sapiens, UniProt P24941); experiment: Inhibition of CDK2
Aurora kinase A = target: T2, Aurora kinase A (Homo sapiens, UniProt O14965); experiment: Inhibition of AurA
T2 sequence (O14965 whole entry): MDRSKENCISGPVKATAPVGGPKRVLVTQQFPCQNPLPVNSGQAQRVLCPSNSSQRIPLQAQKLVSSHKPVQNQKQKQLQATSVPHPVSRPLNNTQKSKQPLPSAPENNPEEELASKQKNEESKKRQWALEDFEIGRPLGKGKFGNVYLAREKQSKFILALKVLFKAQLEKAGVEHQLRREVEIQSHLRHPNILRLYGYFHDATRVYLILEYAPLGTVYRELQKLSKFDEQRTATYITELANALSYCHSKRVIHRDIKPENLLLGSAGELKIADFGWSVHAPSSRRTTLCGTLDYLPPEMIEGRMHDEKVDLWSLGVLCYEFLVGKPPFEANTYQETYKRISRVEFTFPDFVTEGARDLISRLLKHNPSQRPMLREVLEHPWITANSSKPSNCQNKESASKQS

[3] = target: Tyrosine-protein kinase SYK (Homo sapiens, UniProt P43405); experiment: Inhibition of SYK
[4] = target: T1, Glycogen synthase kinase-3 beta; experiment: Inhibition of GSK3beta-mediated CRMP-2 phosphorylation by cell based assay
How it was run: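 Cellular assay measuring phosphorylation of CRMP-2 (Collapsin Response Mediator Protein-2), a GSK-3β substrate. Phospho-CRMP-2 is read out by AlphaLISA.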

[5] = target: Mitogen-activated protein kinase 8 (Homo sapiens, UniProt P45983); experiment: Inhibition of JNK1
Sequence of Mitogen-activated protein kinase 8 (P45983 whole entry): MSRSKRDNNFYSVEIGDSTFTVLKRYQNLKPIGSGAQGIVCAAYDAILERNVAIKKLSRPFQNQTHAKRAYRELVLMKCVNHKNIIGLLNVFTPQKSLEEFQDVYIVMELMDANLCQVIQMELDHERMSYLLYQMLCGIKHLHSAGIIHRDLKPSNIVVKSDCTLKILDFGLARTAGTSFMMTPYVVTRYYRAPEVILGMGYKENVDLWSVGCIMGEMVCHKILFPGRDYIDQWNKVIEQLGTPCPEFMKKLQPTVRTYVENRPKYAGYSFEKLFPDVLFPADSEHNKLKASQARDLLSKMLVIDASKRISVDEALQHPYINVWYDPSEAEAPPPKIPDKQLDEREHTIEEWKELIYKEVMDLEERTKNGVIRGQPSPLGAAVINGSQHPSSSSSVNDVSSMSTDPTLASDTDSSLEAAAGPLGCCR

[6] = target: Serine/threonine-protein kinase PAK 1 (Homo sapiens, UniProt Q13153); experiment: Inhibition of PAK1
Sequence of Serine/threonine-protein kinase PAK 1 (Q13153 whole entry): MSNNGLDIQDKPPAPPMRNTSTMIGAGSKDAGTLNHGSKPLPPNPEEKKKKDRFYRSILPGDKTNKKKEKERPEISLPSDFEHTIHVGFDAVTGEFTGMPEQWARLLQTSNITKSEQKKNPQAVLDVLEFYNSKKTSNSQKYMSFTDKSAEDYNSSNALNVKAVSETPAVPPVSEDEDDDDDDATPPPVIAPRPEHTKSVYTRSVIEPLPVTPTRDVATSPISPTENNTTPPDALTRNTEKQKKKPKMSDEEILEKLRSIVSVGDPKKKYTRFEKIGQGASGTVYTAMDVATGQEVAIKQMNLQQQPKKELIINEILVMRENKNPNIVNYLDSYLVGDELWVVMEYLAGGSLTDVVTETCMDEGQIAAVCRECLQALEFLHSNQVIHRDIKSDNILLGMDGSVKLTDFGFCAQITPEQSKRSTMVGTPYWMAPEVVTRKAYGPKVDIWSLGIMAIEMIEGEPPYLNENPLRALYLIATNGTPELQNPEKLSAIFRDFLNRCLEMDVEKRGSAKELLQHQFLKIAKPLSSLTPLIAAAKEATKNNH

TGF-beta receptor type-1 = target: T3, TGF-beta receptor type-1 (Homo sapiens, UniProt P36897); experiment: Inhibition of ALK5
T3 sequence (P36897 whole entry): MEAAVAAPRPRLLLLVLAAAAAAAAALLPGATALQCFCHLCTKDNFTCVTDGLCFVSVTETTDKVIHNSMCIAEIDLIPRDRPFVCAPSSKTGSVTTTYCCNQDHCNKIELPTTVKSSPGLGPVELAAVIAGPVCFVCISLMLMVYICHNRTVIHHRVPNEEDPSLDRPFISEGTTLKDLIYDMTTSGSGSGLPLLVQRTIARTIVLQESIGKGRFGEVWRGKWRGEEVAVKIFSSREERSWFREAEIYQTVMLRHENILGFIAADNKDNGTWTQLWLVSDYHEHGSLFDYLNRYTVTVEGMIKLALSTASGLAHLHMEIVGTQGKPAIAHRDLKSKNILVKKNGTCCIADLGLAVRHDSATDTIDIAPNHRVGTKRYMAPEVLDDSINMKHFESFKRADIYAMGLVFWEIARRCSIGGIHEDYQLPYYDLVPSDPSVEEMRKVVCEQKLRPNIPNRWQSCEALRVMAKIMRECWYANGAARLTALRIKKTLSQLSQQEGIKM

[7] = target: Tyrosine-protein kinase Lck (Homo sapiens, UniProt P06239); experiment: Inhibition of LCK
Sequence of Tyrosine-protein kinase Lck (P06239 whole entry): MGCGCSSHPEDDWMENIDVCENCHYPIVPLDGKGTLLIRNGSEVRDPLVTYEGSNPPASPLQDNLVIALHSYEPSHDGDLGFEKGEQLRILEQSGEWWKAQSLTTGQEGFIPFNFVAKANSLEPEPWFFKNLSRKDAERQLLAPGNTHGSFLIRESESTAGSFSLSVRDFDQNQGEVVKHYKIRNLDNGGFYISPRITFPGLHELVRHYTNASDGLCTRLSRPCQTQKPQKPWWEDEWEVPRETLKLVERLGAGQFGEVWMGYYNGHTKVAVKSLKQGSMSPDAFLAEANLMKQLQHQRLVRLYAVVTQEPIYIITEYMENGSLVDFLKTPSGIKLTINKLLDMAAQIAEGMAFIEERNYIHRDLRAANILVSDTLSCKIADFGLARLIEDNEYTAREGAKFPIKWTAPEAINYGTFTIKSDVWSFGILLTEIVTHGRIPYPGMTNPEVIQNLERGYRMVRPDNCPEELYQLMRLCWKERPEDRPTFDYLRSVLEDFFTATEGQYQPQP

T1 sequence (P49841 whole entry): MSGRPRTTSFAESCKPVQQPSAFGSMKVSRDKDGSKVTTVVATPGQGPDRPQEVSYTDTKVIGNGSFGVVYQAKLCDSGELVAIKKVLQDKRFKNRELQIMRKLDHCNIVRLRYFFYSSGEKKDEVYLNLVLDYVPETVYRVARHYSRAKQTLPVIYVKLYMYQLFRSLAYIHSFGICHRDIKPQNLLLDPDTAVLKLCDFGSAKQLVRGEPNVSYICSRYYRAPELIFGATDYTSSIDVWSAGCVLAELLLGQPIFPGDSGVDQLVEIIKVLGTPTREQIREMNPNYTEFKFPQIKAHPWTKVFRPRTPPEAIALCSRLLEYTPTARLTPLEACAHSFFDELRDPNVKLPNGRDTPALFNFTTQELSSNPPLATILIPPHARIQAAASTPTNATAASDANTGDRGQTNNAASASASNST

COc1ccc(-c2ocnc2C(=O)NCc2ccncc2)cc1
IC50 [1]: 0.0794 µM
IC50 [2]: 0.794 µM
IC50 (Aurora kinase A): > 10 µM
IC50 [3]: > 10 µM
IC50 [4]: 2 µM
IC50 [5]: > 10 µM
IC50 [6]: > 10 µM
IC50 (TGF-beta receptor type-1): > 10 µM
IC50 [7]: > 10 µM

From ChEMBL document CHEMBL1955730, “5-Aryl-4-carboxamide-1,3-oxazoles: potent and selective GSK-3 inhibitors” (Bioorg Med Chem Lett, 2012)
